Assay results of several laboratories.
Compare with care: the assays were run in different laboratories.
Target: Serine/threonine-protein kinase 10 (STK10, Homo sapiens, UniProt O94804)

Compound	assay	setting	remaining binding
CS(=O)(=O)NCC[C@H](NC(=O)c1cncc2c1cnn2-c1ccc(F)cc1)c1ccnc(S(C)(=O)=O)c1	cell-free assay, competition with immobilised ligand	1 µM	100%
FC(F)(F)Oc1cccc(-c2cnc3ccc(-c4ccncc4)nn23)c1	binding, competition with immobilised ligand	5 µM	0.3%
C[C@H]1CCN(c2nccc(-c3cnn4ncccc34)n2)C1	binding	1 µM	100%
O=C(c1ccc(Nc2ncc(Cl)c(-c3ccc(Cl)s3)n2)cc1)N1CCC(N2CCCC2)CC1	binding, competition with immobilised ligand	1 µM	28%
O=C(Nc1c[nH]nc1C(=O)NC1CCNCC1)c1cc(F)cc(F)c1	binding, competition with immobilised ligand	1 µM	100%
CCN1CCN(Cc2ccc(C(=O)Nc3ccc(C)c(Oc4ccc5c(c4)CC(=O)N5)c3)cc2C(F)(F)F)CC1	binding, competition with immobilised ligand	1 µM	3.2%
CC1=C(C#N)[C@@H](c2ccc3[nH]nc(C)c3c2)C(C#N)=C(c2ccc(Cl)cc2)N1	cell-free assay, competition with immobilised ligand	1 µM	100%
CNC(=O)[C@@H]1CC[C@@H](n2c(-c3ccc4cnccc4c3)nc3ccc(C(=O)NCc4cccc(C(N)=O)c4)cc32)C1	binding, competition with immobilised ligand	1 µM	83%
C[C@@H]1CN(c2cc(-c3nn(C)c4ccc(OC5(C)CC5)cc34)ncn2)C[C@H](C)O1	cell-free assay, competition with immobilised ligand	1 µM	91%
F[C@@H]1CCN(c2nccc(-c3cnn4ncccc34)n2)C1	binding	1 µM	90%
CN(C(=O)c1ccccc1)c1cc(N(C)c2ccc3c(c2)CCc2ccc(C(=O)NCCN4CCOCC4)cc2C3=O)ccc1F	cell-free assay, competition with immobilised ligand	1 µM	100%
O=C(NCCCN1CCOCC1)c1ccc(Nc2ncc(Cl)c(-c3ccc(Cl)s3)n2)cc1	binding, competition with immobilised ligand	1 µM	57%
CN(CCCC(F)(F)F)c1nccc(-c2cnn3ncccc23)n1	binding	1 µM	100%
O=C(NCCCN1CCOCC1)c1ccc(Nc2nccc(-c3cc4ccccc4s3)n2)cc1	binding, competition with immobilised ligand	1 µM	94%
N[C@H]1CCN(c2nccc(-c3cnn4ncccc34)n2)C1	binding	1 µM	98%
COc1cnc(Nc2cccc(S(N)(=O)=O)c2)nc1N1CCN(c2ccccc2)CC1	binding, competition with immobilised ligand	1 µM	100%
CN(C)c1ncc(F)c(-c2cnn3ncccc23)n1	binding	1 µM	42%
CS(=O)(=O)c1cc(C2(NC(=O)c3cncc4c3cnn4-c3ccc(F)cc3)CC2)ccn1	cell-free assay, competition with immobilised ligand	1 µM	99%
COc1ccnn2ncc(-c3ccnc(N(C)C)n3)c12	binding	1 µM	95%
Cn1cc(Cl)c2c(Oc3c(F)cc(Nc4cc(Cl)nc(N)n4)cc3F)ccnc21	cell-free assay, competition with immobilised ligand	0.1 µM	100%
